Converted amounts (≈) assume the structure as drawn. The source made the active and inactive calls. The calls are words filed in the database; no cut-off is given here.
How the values were obtained:
Format in all cases: functional, cell-based
[1] = test system: PC-3; assay: Cytotoxicity against human PC3 cells after 3 days by SRB assay; conditions: for EC50: PC-3, 72 h
In short: (§1)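 Cells grown in RPMI-1640 with HEPES, 0.25% sodium bicarbonate, 10% FBS and kanamycin. Freshly trypsinized cells were seeded at 1500–7500 per well and compounds added from DMSO-diluted stock. After 3 days, attached cells were fixed with cold 50% TCA, stained with 0.4% SRB, and absorbance read after dye solubilization. EC50 = 50% growth reduction, averaged over ≥3 independent determinations.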

[2] = test system: MCF7; assay: Cytotoxicity against human MCF7 cells after 3 days by SRB assay; conditions: for EC50: MCF7, 72 h; in short: as §1
[3] = test system: KB; assay: Cytotoxicity against human KB cells after 3 days by SRB assay; conditions: for EC50: 72 h; in short: as §1
[4] = test system: KB; assay: Cytotoxicity against vinblastine-resistant human KB cells after 3 days by SRB assay; conditions: in the assay text read “vincristine-resistant” for “vinblastine-resistant”; for EC50: 72 h; in short: as §1

Row | SMILES | EC50 [1] [µg/mL] | EC50 [2] [µg/mL] | EC50 [3] [µg/mL] | EC50 [4] [µg/mL] | Activity [1] | Activity [2] | Activity [3] | Activity [4]
1 | O=C(/C=C/c1cccnc1)c1ccc(CN2CCOCC2)c(O)c1 | 0.9 (≈ 2.77 µM) | 0.67 (≈ 2.07 µM) | 2.17 (≈ 6.69 µM) | 1.17 (≈ 3.61 µM) |  |  |  | 
2 | O=C(/C=C/c1ccco1)c1cccc(O)c1CN1CCOCC1 | 3.8 (≈ 12.1 µM) | 4.7 (≈ 15 µM) | 5.63 (≈ 18 µM) | 5.77 (≈ 18.4 µM) |  |  |  | 
3 | O=C(/C=C/c1ccccc1)c1cccc(O)c1CN1CCOCC1 | 0.33 (≈ 1.02 µM) | 0.28 (≈ 0.866 µM) | 0.83 (≈ 2.57 µM) | 0.36 (≈ 1.11 µM) |  |  |  | 
4 | O=C(/C=C/c1cccs1)c1ccc(O)c(CN2CCOCC2)c1 | 6.49 (≈ 19.7 µM) | 5.62 (≈ 17.1 µM) | 5.14 (≈ 15.6 µM) | 2.58 (≈ 7.83 µM) |  |  |  | 
5 | CCOc1cc(O)c(C(=O)/C=C/c2ccc(C)o2)cc1CN1CCOCC1 |  |  |  |  | inactive | inactive | inactive | inactive
6 | CCOc1cc(O)c(C(=O)/C=C/c2sccc2C)cc1CN1CCOCC1 |  |  |  |  | inactive | inactive | inactive | inactive
7 | CCOc1cc(O)c(C(=O)/C=C/c2ccco2)cc1CN1CCOCC1 |  | 20 (≈ 56 µM) |  |  | inactive |  | inactive | inactive
8 | COc1ccc(/C=C/C(=O)c2cccnc2)c(CN2CCCCC2)c1O | 6.77 (≈ 19.2 µM) | 0.3 (≈ 0.851 µM) | 6.14 (≈ 17.4 µM) | 2.64 (≈ 7.49 µM) |  |  |  | 
9 | O=C(/C=C/c1ccccn1)c1cc(CN2CCOCC2)c(O)c(CN2CCOCC2)c1 | 1.72 (≈ 4.06 µM) | 1.34 (≈ 3.16 µM) | 2.31 (≈ 5.45 µM) | 2.27 (≈ 5.36 µM) |  |  |  | 
10 | COc1cc(O)c(C(=O)/C=C/c2ccco2)cc1CN1CCOCC1 | 16.8 (≈ 48.9 µM) | 1.51 (≈ 4.4 µM) | 13.5 (≈ 39.4 µM) | 8.12 (≈ 23.6 µM) |  |  |  | 
11 | O=C(/C=C/c1ccccn1)c1ccc(O)c(CN2CCOCC2)c1O | 0.95 (≈ 2.79 µM) | 0.08 (≈ 0.235 µM) | 1.54 (≈ 4.52 µM) | 0.8 (≈ 2.35 µM) |  |  |  | 
12 | COc1cc(O)c(C(=O)/C=C/c2ccccc2)cc1CN1CCOCC1 | 0.78 (≈ 2.21 µM) | 0.03 (≈ 0.0849 µM) | 14.9 (≈ 42.2 µM) | 3.5 (≈ 9.9 µM) |  |  |  | 
13 | COc1ccc(/C=C/C(=O)c2cc(CN3CCOCC3)c(OC)cc2O)cc1 | 8.11 (≈ 21.2 µM) | 2.74 (≈ 7.15 µM) | 9.6 (≈ 25 µM) | 6.58 (≈ 17.2 µM) |  |  |  | 
14 | Cc1ccsc1/C=C/C(=O)c1cccc(O)c1CN1CCOCC1 | 2.73 (≈ 7.95 µM) | 1.12 (≈ 3.26 µM) | 5.7 (≈ 16.6 µM) | 1.64 (≈ 4.78 µM) |  |  |  | 
15 | O=C(/C=C/c1cccnc1)c1ccc(O)c(CN2CCOCC2)c1 | 0.68 (≈ 2.1 µM) | 0.29 (≈ 0.894 µM) | 2.11 (≈ 6.5 µM) | 0.69 (≈ 2.13 µM) |  |  |  | 
16 | Cc1ccsc1/C=C/C(=O)c1cc(CN2CCOCC2)c(O)c(CN2CCOCC2)c1 | 12.1 (≈ 27.3 µM) | 16.2 (≈ 36.6 µM) | 9.92 (≈ 22.4 µM) | 12 (≈ 27.1 µM) |  |  |  | 
17 | COc1ccc(/C=C/C(=O)c2cccc(C)c2)c(CN2CCOCC2)c1O | 0.66 (≈ 1.8 µM) | 0.42 (≈ 1.14 µM) | 1.12 (≈ 3.05 µM) | 0.6 (≈ 1.63 µM) |  |  |  | 
18 | O=C(/C=C/c1ccncc1)c1ccc(O)c(CN2CCOCC2)c1 | 0.1 (≈ 0.308 µM) | 0.15 (≈ 0.462 µM) | 0.74 (≈ 2.28 µM) | 0.41 (≈ 1.26 µM) |  |  |  | 

Row | SMILES | EC50 [1] [µg/mL] | EC50 [2] [µg/mL] | EC50 [3] [µg/mL] | EC50 [4] [µg/mL] | Activity [1] | Activity [2] | Activity [3] | Activity [4]
19 | CCOc1cc(O)c(C(=O)/C=C/c2ccccc2)cc1CN1CCOCC1 | 6.72 (≈ 18.3 µM) | 5.24 (≈ 14.3 µM) |  | 9.92 (≈ 27 µM) |  |  | inactive | 
20 | O=C(/C=C/c1ccco1)c1ccc(O)c(CN2CCOCC2)c1 | 7.43 (≈ 23.7 µM) | 4.87 (≈ 15.5 µM) | 6.12 (≈ 19.5 µM) | 3.27 (≈ 10.4 µM) |  |  |  | 
21 | O=C(/C=C/c1cccs1)c1cccc(O)c1CN1CCOCC1 | 1.09 (≈ 3.31 µM) | 1.66 (≈ 5.04 µM) | 2.84 (≈ 8.62 µM) | 2.15 (≈ 6.53 µM) |  |  |  | 
22 | CC(C)Oc1cc(O)c(C(=O)/C=C/c2cccs2)cc1CN1CCOCC1 | 4.04 (≈ 10.4 µM) | 0.24 (≈ 0.619 µM) | 9.44 (≈ 24.4 µM) | 5.02 (≈ 13 µM) |  |  |  | 
23 | O=C(/C=C/c1ccccc1)c1ccc(O)c(CN2CCOCC2)c1 | 0.18 (≈ 0.557 µM) | 0.15 (≈ 0.464 µM) | 2.11 (≈ 6.52 µM) | 0.69 (≈ 2.13 µM) |  |  |  | 
24 | COc1ccc(/C=C/C(=O)c2ccco2)c(CN2CCCCC2)c1O | 3.07 (≈ 8.99 µM) | 0.47 (≈ 1.38 µM) | 5.18 (≈ 15.2 µM) | 2.61 (≈ 7.64 µM) |  |  |  | 
25 | COc1cc(O)c(C(=O)/C=C/c2cccnc2)cc1CN1CCOCC1 | 0.84 (≈ 2.37 µM) | 0.1 (≈ 0.282 µM) |  | 4.64 (≈ 13.1 µM) |  |  | inactive | 
26 | CC(C)=CCOc1ccc(C(=O)/C=C/c2sccc2C)c(O)c1CN1CCOCC1 |  | 3.19 (≈ 7.46 µM) | 8.43 (≈ 19.7 µM) | 7.21 (≈ 16.9 µM) | inactive |  |  | 
27 | COc1cc(O)c(C(=O)/C=C/c2cccs2)cc1CN1CCOCC1 | 6.6 (≈ 18.4 µM) | 3.12 (≈ 8.68 µM) | 7.75 (≈ 21.6 µM) | 6.25 (≈ 17.4 µM) |  |  |  | 
28 | O=C(/C=C/c1ccccn1)c1ccc(O)c(CN2CCOCC2)c1 | 0.31 (≈ 0.956 µM) | 0.12 (≈ 0.37 µM) | 0.73 (≈ 2.25 µM) | 0.3 (≈ 0.925 µM) |  |  |  | 
29 | COc1ccc(/C=C/C(=O)c2cccs2)c(CN2CCCCC2)c1O | 2.02 (≈ 5.65 µM) | 0.11 (≈ 0.308 µM) | 2.93 (≈ 8.2 µM) | 2.09 (≈ 5.85 µM) |  |  |  | 
30 | CCOc1cc(O)c(C(=O)/C=C/c2cccnc2)cc1CN1CCOCC1 |  | 10.6 (≈ 28.8 µM) |  |  | inactive |  | inactive | inactive
31 | CCOc1cc(O)c(C(=O)/C=C/c2ccccn2)cc1CN1CCOCC1 | 3.14 (≈ 8.52 µM) | 4.13 (≈ 11.2 µM) | 5.72 (≈ 15.5 µM) | 5.55 (≈ 15.1 µM) |  |  |  | 
32 | O=C(/C=C/c1ccncc1)c1ccc(CN2CCOCC2)c(O)c1 | 1.87 (≈ 5.76 µM) | 1.23 (≈ 3.79 µM) | 1.95 (≈ 6.01 µM) | 2.62 (≈ 8.08 µM) |  |  |  | 
33 | O=C(/C=C/c1ccccn1)c1ccc(CN2CCOCC2)c(O)c1CN1CCOCC1 | 0.44 (≈ 1.04 µM) | 0.46 (≈ 1.09 µM) | 0.82 (≈ 1.94 µM) | 0.71 (≈ 1.68 µM) |  |  |  | 
34 | O=C(/C=C/c1ccccn1)c1ccc(CN2CCOCC2)c(O)c1 | 0.83 (≈ 2.56 µM) | 0.43 (≈ 1.33 µM) | 1.3 (≈ 4.01 µM) | 0.68 (≈ 2.1 µM) |  |  |  | 
35 | COc1ccc(C(=O)/C=C/c2ccccn2)c(O)c1CN1CCOCC1 | 10.5 (≈ 29.7 µM) | 0.25 (≈ 0.705 µM) | 3.41 (≈ 9.62 µM) | 1.13 (≈ 3.19 µM) |  |  |  | 
36 | CC(C)Oc1ccc(C(=O)/C=C/c2cccs2)c(O)c1CN1CCOCC1 | 2.8 (≈ 7.23 µM) | 0.66 (≈ 1.7 µM) | 5.12 (≈ 13.2 µM) | 1.45 (≈ 3.74 µM) |  |  |  | 

Source: ChEMBL document CHEMBL1155815, “Design, synthesis, and biological evaluation of Mannich bases of heterocyclic chalcone analogs as cytotoxic agents” (Bioorg Med Chem, 2008)
